ChEMBL document CHEMBL3865782 (2016)
Converted amounts (≈) assume the structure as drawn. The source made the active and inactive calls. The calls are words filed in the database; no cut-off is given here.

How the values were obtained:
Format in all cases: functional
Debaryomyces hansenii = assay: Antifungal activity against Debaryomyces hansenii after 16 to 18 hrs by microbroth dilution assay
Outline: (§1)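 Yeast grown in YPD at 30 °C with aeration. CLSI microdilution used two-fold dilutions from a 64 μM start and ~5 × 10^4 CFU per well. Visible turbidity was scored at 16–18 h. The MIC was the lowest concentration without visible growth.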

Pseudomonas putida = assay: Antibacterial activity against Pseudomonas putida KT2440 after 16 to 18 hrs by microbroth dilution assay
Outline: (§2)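 CLSI microbroth dilution. Compound was two-fold serially diluted from a 64 μM starting concentration into wells holding ~5 × 10^4 CFU of the test strain. After 16–18 h incubation, the MIC was taken as the lowest concentration causing no visible turbidity.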

Bacillus subtilis [1] = assay: Antibacterial activity against Bacillus subtilis ATCC 47096 assessed as induction of membrane damage after 30 mins by propidium iodide staining based fluorescent microscopic analysis
Outline: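 Cells grown in LB at 37 °C to OD600 0.5 were resuspended in PBS pH 7.4 with DMSO vehicle, 8, 32 or 64 μM compound for 30 min at ~22 °C. Cells were then washed, stained with 10 μM propidium iodide for 15 min, immobilized in agarose, and imaged by confocal fluorescence and DIC microscopy.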

Bacillus subtilis [2] = assay: Antibacterial activity against Bacillus subtilis P10B derived after 10 passage in presence of JBIR-100 after 16 to 18 hrs by microbroth dilution assay
Outline: (§3)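 Mutants were derived from B. subtilis ATCC 47096 in three independent cultures. Each was passaged 10 times every 24 h at 37 °C in LB, starting at 0.5× MIC and raised in 0.5× MIC steps. Isolates were restreaked three times on drug-free LB agar to confirm stability.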

Enterococcus faecium = assay: Antibacterial activity against Vancomycin-resistant Enterococcus faecium U503 after 16 to 18 hrs by microbroth dilution assay
Outline: (§4)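 Broth microdilution per CLSI in LB at 37 °C with aeration. Twofold serial dilutions from a starting concentration of 64 μM were added to wells holding ~5 × 10^4 CFU of the test strain. Turbidity was read after 16–18 h. MIC was taken as the lowest concentration with no visible growth.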

Bacillus subtilis [3] = assay: Antibacterial activity against Bacillus subtilis ATCC 47096 assessed as induction of membrane depolarization after 30 mins by DiOC2(3) dye based flow cytometric analysis
Outline: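 Three independent LB cultures grown to OD600 0.5 were diluted into PBS containing DiOC2(3) with DMSO vehicle, 5 μM CCCP (positive control), or 0.1–1.0 μM compound. Cells were mixed 30 min at ~22 °C and analysed by flow cytometry. Red/green fluorescence ratio geometric means were normalized to vehicle.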

Escherichia coli [4] = assay: Antibacterial activity against Escherichia coli MC1061 after 16 to 18 hrs by microbroth dilution assay; outline: as §2
Bacillus subtilis [5] = assay: Antibacterial activity against Bacillus subtilis ATCC 47096 after 16 to 18 hrs by microbroth dilution assay; outline: as §4
Bacillus cereus = assay: Antibacterial activity against Bacillus cereus ATCC 4342 after 16 to 18 hrs by microbroth dilution assay
Outline: (§5)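 Broth microdilution following CLSI, in LB at 37 °C with aeration. Starting at 64 μM, two-fold serial dilutions were added to wells holding ~5 × 10^4 CFU. Turbidity was inspected after 16–18 h. The MIC was the lowest concentration that inhibited visible growth.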

[6] = Antifungal activity against Saccharomyces cerevisiae after 16 to 18 hrs by microbroth dilution assay; outline: as §1
Candida albicans = assay: Antifungal activity against Candida albicans after 16 to 18 hrs by microbroth dilution assay
Outline: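 CLSI microbroth dilution in YPD at 30 °C with aeration. Two-fold serial dilutions started at 128 μM, with ~5 × 10^4 CFU per well. Turbidity was inspected after 16–18 h. The MIC was the lowest concentration inhibiting visible growth.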

[7] = Antifungal activity against Zygosaccharomyces rouxii after 40 to 42 hrs by microbroth dilution assay
Outline: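 CLSI microdilution in YPD at 30 °C with aeration. Two-fold serial dilutions started at 64 μM, with ~5 × 10^4 CFU per well. Incubation was extended to 40–42 h before turbidity inspection. The MIC was the lowest concentration inhibiting visible growth.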

Escherichia coli [8] = assay: Antibacterial activity against Escherichia coli DH5alpha after 16 to 18 hrs by microbroth dilution assay; conditions: DH5[alpha]; outline: as §2
[9] = Antifungal activity against Kluyveromyces lactis after 16 to 18 hrs by microbroth dilution assay; outline: as §1
Staphylococcus aureus = assay: Antibacterial activity against Methicillin-resistant Staphylococcus aureus USA300 after 16 to 18 hrs by microbroth dilution assay; outline: as §4
[10] = tested on: Mycolicibacterium smegmatis; assay: Antibacterial activity against Mycobacterium smegmatis NRRL B-14616 after 16 to 18 hrs by microbroth dilution assay
Outline: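 Broth microdilution following CLSI, in LB with 0.05% Tween 80 at 37 °C with aeration. Two-fold serial dilutions started at 64 μM, with ~5 × 10^4 CFU per well. Wells were read by visible turbidity after 16–18 h. The MIC was the lowest concentration preventing visible growth.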

Bacillus subtilis [11] = assay: Bactericidal activity against Bacillus subtilis ATCC 47096 after 16 hrs; conditions: ATCC 47096, 16 h, read-out: MBC=>99.9
Bacillus subtilis [12] = assay: Bactericidal activity against Bacillus subtilis ATCC 47096 at 8 to 32 uM after 16 hrs
Outline: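 Mid-exponential cultures (OD600 0.4, diluted 1000-fold from stationary cultures into LB) were treated with vehicle (DMSO), 8, 16 or 32 μM at 37 °C. OD595 was read every 10 min for 16 h with shaking between reads. Values were normalized to 0.4 at t = 0 and averaged over three independent cultures.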

Bacillus subtilis [13] = assay: Antibacterial activity against Bacillus subtilis P10C derived after 10 passage in presence of JBIR-100 after 16 to 18 hrs by microbroth dilution assay; outline: as §3
Bacillus thuringiensis = assay: Antibacterial activity against Bacillus sp. Al Hakam after 16 to 18 hrs by microbroth dilution assay; outline: as §5
Bacillus subtilis [14] = assay: Antibacterial activity against Bacillus subtilis P10A derived after 10 passage in presence of JBIR-100 after 16 to 18 hrs by microbroth dilution assay; outline: as §3
Bacillus subtilis [15] = assay: Antibacterial activity against Bacillus subtilis subsp. subtilis str. 168 after 16 to 18 hrs by microbroth dilution assay; outline: as §5
Bacillus subtilis [16] = assay: Antibacterial activity against Bacillus subtilis P10C derived after 10 passage in presence of JBIR-100 after 16 to 18 hrs by microbroth dilution assay relative to Bacillus subtilis ATCC 47096
Bacillus subtilis [17] = assay: Antibacterial activity against Bacillus subtilis P10A derived after 10 passage in presence of JBIR-100 after 16 to 18 hrs by microbroth dilution assay relative to Bacillus subtilis ATCC 47096
Bacillus subtilis [18] = assay: Antibacterial activity against Bacillus subtilis P10B derived after 10 passage in presence of JBIR-100 after 16 to 18 hrs by microbroth dilution assay relative to Bacillus subtilis ATCC 47096

| Compound | MIC (Bacillus subtilis [2]) [µM] | MIC (Bacillus subtilis [5]) [µM] | MIC (Bacillus subtilis [13]) [µM] | MIC (Bacillus subtilis [14]) [µM] | fold change (FC) (Bacillus subtilis [16]) | fold change (FC) (Bacillus subtilis [17]) | fold change (FC) (Bacillus subtilis [18]) | also measured |
| --- | --- | --- | --- | --- | --- | --- | --- | --- |
| CO[C@H]1/C=C/C=C(\C)C[C@H](C)[C@H](O)[C@H](C)/C=C(C)/C=C(\C)C(=O)O[C@@H]1[C@@H](C)[C@@H](O)[C@H](C)[C@@]1(O)C[C@@H](OC(=O)/C=C/C(=O)O)[C@H](C)[C@@H](C(C)C)O1 | 16 | 8 (≈ 5.64 µg/mL) | 16 | 16 |  |  |  | MIC (Debaryomyces hansenii): 8 µM (≈ 5.64 µg/mL); MIC (Pseudomonas putida): > 64 µM; Activity (Bacillus subtilis [1]): Dose-dependent effect; MIC (Enterococcus faecium): 16 µM (≈ 11.3 µg/mL); Activity (Bacillus subtilis [3]): Dose-dependent effect; MIC (Escherichia coli [4]): > 64 µM; MIC (Bacillus cereus): 4 µM (≈ 2.82 µg/mL); MIC [6]: > 64 µM; MIC (Candida albicans): > 128 µM; MIC [7]: 32 µM (≈ 22.6 µg/mL); MIC (Escherichia coli [8]): > 64 µM; MIC [9]: > 64 µM; MIC (Staphylococcus aureus): 4 µM (≈ 2.82 µg/mL); MIC [10]: > 64 µM; MBC (Bacillus subtilis [11]): 16 µM (≈ 11.3 µg/mL); Activity (Bacillus subtilis [12]): Active; MIC (Bacillus thuringiensis): 4 µM (≈ 2.82 µg/mL); MIC (Bacillus subtilis [15]): 8 µM (≈ 5.64 µg/mL) |
| NC[C@H]1O[C@H](O[C@H]2[C@H](O)[C@@H](O[C@H]3O[C@H](CO)[C@@H](O)[C@H](N)[C@H]3O)[C@H](N)C[C@@H]2N)[C@H](O)[C@@H](O)[C@@H]1O [KANAMYCIN] | 64 | 256 (≈ 124 µg/mL) | 64 | 128 | 2 - 4 | 2 - 4 | 2 - 4 |  |
| O=C(O)c1cn(C2CC2)c2cc(N3CCNCC3)c(F)cc2c1=O [CIPROFLOXACIN] | 0.125 | 0.125 (≈ 0.0414 µg/mL) | 0.125 | 0.125 |  |  |  |  |
| CC1(C)S[C@@H]2[C@H](NC(=O)[C@H](N)c3ccccc3)C(=O)N2[C@H]1C(=O)O [AMPICILLIN] | 0.125 | 0.125 (≈ 0.0437 µg/mL) | 0.125 | 0.125 |  |  |  |  |
| CO[C@H]1/C=C/O[C@@]2(C)Oc3c(C)c(O)c4c(O)c(c(/C=N/N5CCN(C)CC5)c(O)c4c3C2=O)NC(=O)/C(C)=C\C=C\[C@H](C)[C@H](O)[C@@H](C)[C@@H](O)[C@@H](C)[C@H](OC(C)=O)[C@@H]1C [RIFAMPIN] | 0.125 | 0.0625 (≈ 0.0514 µg/mL) | 0.125 | 0.25 | 2 - 4 | 2 - 4 | 2 - 4 |  |
| CN[C@H](CC(C)C)C(=O)N[C@H]1C(=O)N[C@@H](CC(N)=O)C(=O)N[C@H]2C(=O)N[C@H]3C(=O)N[C@H](C(=O)N[C@H](C(=O)O)c4cc(O)cc(O)c4-c4cc3ccc4O)[C@H](O)c3ccc(c(Cl)c3)Oc3cc2cc(c3O[C@@H]2O[C@H](CO)[C@@H](O)[C@H](O)[C@H]2O[C@H]2C[C@](C)(N)[C@H](O)[C@H](C)O2)Oc2ccc(cc2Cl)[C@H]1O [VANCOMYCIN] | 0.0625 | 0.125 (≈ 0.181 µg/mL) | 0.0625 | 0.125 | 2 | 2 | 2 |  |
| Oc1cc(Cl)ccc1Oc1ccc(Cl)cc1Cl [TRICLOSAN] | 8 | 8 (≈ 2.32 µg/mL) | 8 | 8 |  |  |  |  |
| O=C(N[C@H](CO)[C@H](O)c1ccc([N+](=O)[O-])cc1)C(Cl)Cl [CHLORAMPHENICOL] | 8 | 8 (≈ 2.59 µg/mL) | 8 | 4 | 2 | 2 | 2 |  |
